In ChEMBL document CHEMBL5584302, “Exploration of Hydrazide-Based HDAC8 PROTACs for the Treatment of Hematological Malignancies and Solid Tumors” (J Med Chem, 2024):
pIC50: −log10 of the molar value. One block for each compound: values may come before it. Calls of active or inactive are those of the source. The calls are words filed in the database; no cut-off is given here.

Key:
Jurkat [1] = assay: Upregulation of Ac-SMC3 level in human Jurkat cells at 1 uM measured after 6 hrs by Western blot analysis; format: functional, cell-based
How it was run: (§1)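 Jurkat cells exposed to the indicated compound concentrations for 6 h. Ac-SMC3 and Ac-HH3 were detected by Western blot with GAPDH as loading control. Bands were quantified by densitometry and normalized to the DMSO-treated group. Data are mean ± SEM of two independent experiments, compared with DMSO by one-way ANOVA.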

Jurkat [2] = assay: Upregulation of Ac-SMC3 level in human Jurkat cells at high concentration incubated for 6 hrs by Western blot analysis; format: functional, cell-based; how it was run: as §1
Jurkat [3] = assay: Upregulation of Ac-HH3 level in human Jurkat cells at high concentration incubated for 6 hrs by Western blot analysis; format: functional, cell-based; how it was run: as §1
[4] = biological target: Protein cereblon/Histone deacetylase 8 (Homo sapiens) (UniProt Q9BY41+Q96SW2); assay: PROTAC activity at CRBN/HDAC8 in human Jurkat cells assessed as induction of HDAC8 degradation at 10 uM measured after 48 hrs by Western blot analysis; format: cell-based
Chain of Protein cereblon/Histone deacetylase 8 (Homo sapiens) (Q96SW2 whole entry, looked up): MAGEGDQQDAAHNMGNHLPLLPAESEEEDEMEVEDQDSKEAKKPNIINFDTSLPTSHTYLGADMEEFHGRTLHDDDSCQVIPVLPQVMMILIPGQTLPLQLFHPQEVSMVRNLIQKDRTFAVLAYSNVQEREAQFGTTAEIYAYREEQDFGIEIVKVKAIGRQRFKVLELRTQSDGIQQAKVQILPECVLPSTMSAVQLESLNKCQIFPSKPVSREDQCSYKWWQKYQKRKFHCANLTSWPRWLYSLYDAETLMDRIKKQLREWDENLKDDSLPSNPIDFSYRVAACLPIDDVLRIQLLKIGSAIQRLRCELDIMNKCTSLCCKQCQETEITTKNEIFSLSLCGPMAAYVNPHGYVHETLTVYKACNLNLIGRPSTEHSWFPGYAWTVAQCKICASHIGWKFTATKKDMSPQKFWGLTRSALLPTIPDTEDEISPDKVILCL
Chain of Protein cereblon/Histone deacetylase 8 (Homo sapiens) (Q9BY41 whole entry, looked up): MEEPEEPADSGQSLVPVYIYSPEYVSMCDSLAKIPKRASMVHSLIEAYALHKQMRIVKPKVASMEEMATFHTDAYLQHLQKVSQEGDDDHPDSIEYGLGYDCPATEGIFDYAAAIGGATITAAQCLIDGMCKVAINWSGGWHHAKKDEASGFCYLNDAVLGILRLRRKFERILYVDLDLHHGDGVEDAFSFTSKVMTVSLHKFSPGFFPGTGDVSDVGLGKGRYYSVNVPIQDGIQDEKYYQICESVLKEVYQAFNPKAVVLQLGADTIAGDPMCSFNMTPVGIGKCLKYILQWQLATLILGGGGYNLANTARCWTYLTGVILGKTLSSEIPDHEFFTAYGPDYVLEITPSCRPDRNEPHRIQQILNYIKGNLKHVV

Jurkat [5] = assay: Effect on AcHH3 level on human Jurkat cells at 10 uM measured after 48 hrs by Western blot analysis; format: functional, cell-based
Jurkat [6] = assay: Effect on AcHH4 level on human Jurkat cells at 10 uM measured after 48 hrs by Western blot analysis; format: functional, cell-based
Jurkat [7] = assay: Induction of apoptosis in human Jurkat cells assessed as increase in caspase 3/7 activity at 5 uM incubated for 48 hrs in presence of tert-butyl 2-(4-(4-((2,6-dioxopiperidin-3-yl)amino)phenyl)piperidin-1-yl)acetate; format: functional, cell-based
HCT-116 [8] = assay: Induction of apoptosis in human HCT-116 cells assessed as increase in caspase 3/7 activity at 5 uM incubated for 48 hrs in presence of tert-butyl 2-(4-(4-((2,6-dioxopiperidin-3-yl)amino)phenyl)piperidin-1-yl)acetate; format: functional, cell-based
HCT-116 [9] = assay: Induction of apoptosis in human HCT-116 cells assessed as viable cells at 10 uM measured after 48 hrs in presence of tert-butyl 2-(4-(4-((2,6-dioxopiperidin-3-yl)amino)phenyl)piperidin-1-yl)acetate by AnnexinV/FITC and PI staining based flow cytometry analysis (reference value: 91.3%); format: functional; settings: read-out: Activity
HCT-116 [10] = assay: Induction of apoptosis in human HCT-116 cells assessed as early apoptotic cells at 10 uM measured after 48 hrs in presence of tert-butyl 2-(4-(4-((2,6-dioxopiperidin-3-yl)amino)phenyl)piperidin-1-yl)acetate by AnnexinV/FITC and PI staining based flow cytometry analysis (reference value: 5.39%); format: functional
HCT-116 [11] = assay: Induction of apoptosis in human HCT-116 cells assessed as late apoptotic cells at 10 uM measured after 48 hrs in presence of tert-butyl 2-(4-(4-((2,6-dioxopiperidin-3-yl)amino)phenyl)piperidin-1-yl)acetate by AnnexinV/FITC and PI staining based flow cytometry analysis (reference value: 1.96%); format: functional
HCT-116 [12] = assay: Induction of apoptosis in human HCT-116 cells assessed as necrotic cells at 10 uM measured after 48 hrs in presence of tert-butyl 2-(4-(4-((2,6-dioxopiperidin-3-yl)amino)phenyl)piperidin-1-yl)acetate by AnnexinV/FITC and PI staining based flow cytometry analysis (reference value: […]); format: functional
Jurkat [13] = assay: Upregulation of Ac-HH3 level in human Jurkat cells at 0.4 to […] uM incubated for 24 hrs by Western blot analysis; format: functional, cell-based; settings: dose 0.4-33.3 µM
Jurkat [14] = assay: Upregulation of Ac-HH4 level in human Jurkat cells at 0.4 to […] uM incubated for 24 hrs by Western blot analysis; format: functional, cell-based; settings: dose 0.4-33.3 µM
Jurkat [15] = assay: Upregulation of Ac-HH3 level in human Jurkat cells incubated for 6 hrs by Western blot analysis; format: functional, cell-based; how it was run: as §1
HCT-116 [16] = assay: Upregulation of Ac-HH3 level in human HCT-116 cells incubated for 6 hrs by Western blot analysis; format: functional, cell-based; settings: dose 0.004-3.3 µM
How it was run: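 HCT116 cells were incubated with graded concentrations for 6 h. Ac-HH3 was detected by Western blot with GAPDH as the loading control, then quantified by densitometry and normalized to DMSO-treated cells. Data are mean ± SEM of two independent experiments, compared against DMSO by one-way ANOVA.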

Jurkat [17] = assay: Effect on Ac-tubulin level in human Jurkat cells at 0.33 to 0.11 uM incubated for 6 hrs by Western blot analysis; format: functional, cell-based; settings: dose 0.33-0.11 µM
How it was run: (§2)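 Cells were exposed to the compound for 6 h. Acetylated tubulin was detected by Western blot, with GAPDH as the loading control.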

HCT-116 [18] = assay: Effect on Ac-tubulin level in human HCT-116 cells at 0.33 to 0.11 uM incubated for 6 hrs by Western blot analysis; format: functional, cell-based; settings: dose 0.33-0.11 µM; how it was run: as §2
THP-1 [19] = assay: Upregulation of Ac-HH3 level in human THP-1 cells at 1.1 to 3.3 uM measured after 24 hrs by Western blot analysis; format: functional, cell-based; settings: dose 1.1-3.3 µM
How it was run: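 THP-1 cells were exposed to the compound at the indicated concentrations for 24 h, then immunoblotted for Ac-HH3, Ac-SMC3, Ac-tubulin and HDAC8 with GAPDH as loading control. Band intensities were quantified and normalized to the DMSO-treated group. Data are mean ± SEM of two independent experiments, analysed by one-way ANOVA against DMSO.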

Jurkat [20] = assay: Upregulation of Ac-HH3 level in human Jurkat cells at 3.7 to […] uM incubated for 6 hrs by Western blot analysis; format: functional, cell-based; settings: dose 3.7-33.3 µM
THP-1 [21] = assay: cells; settings: Homo sapiens, THP-1, 72 h
Jurkat [22] = assay: Antiproliferative activity against human Jurkat cells assessed as inhibition of cell growth measured after 72 hrs in presence of N-(4-(2-Hexylhydrazine-1-carbonyl)benzyl)acetamide by MTS assay; format: functional, cell-based
THP-1 [23] = assay: Antiproliferative activity against human THP-1 cells assessed as inhibition of cell growth measured after 72 hrs in presence of N-(4-(2-Hexylhydrazine-1-carbonyl)benzyl)acetamide by MTS assay; format: functional, cell-based; settings: THP-1, 72 h
HCT-116 [24] = assay: Antiproliferative activity against human HCT-116 cells assessed as inhibition of cell growth measured after 72 hrs in presence of N-(4-(2-Hexylhydrazine-1-carbonyl)benzyl)acetamide by MTS assay; format: functional, cell-based; settings: HCT-116, 72 h
A549 = assay: Antiproliferative activity against human A549 cells assessed as inhibition of cell growth measured after 72 hrs in presence of N-(4-(2-Hexylhydrazine-1-carbonyl)benzyl)acetamide by MTS assay; format: functional, cell-based; settings: A549, 72 h
Jurkat [25] = assay: Induction of apoptosis in human Jurkat cells assessed as increase in caspase 3/7 activity at 5 uM incubated for 48 hrs in presence of N-(4-(2-Hexylhydrazine-1-carbonyl)benzyl)acetamide; format: functional, cell-based
HCT-116 [26] = assay: Induction of apoptosis in human HCT-116 cells assessed as increase in caspase 3/7 activity at 5 uM incubated for 48 hrs in presence of N-(4-(2-Hexylhydrazine-1-carbonyl)benzyl)acetamide; format: functional, cell-based
HCT-116 [27] = assay: Induction of apoptosis in human HCT-116 cells assessed as viable cells at 10 uM measured after 48 hrs in presence of N-(4-(2-Hexylhydrazine-1-carbonyl)benzyl)acetamide by AnnexinV/FITC and PI staining based flow cytometry analysis (reference value: 91.3%); format: functional; settings: read-out: Activity
HCT-116 [28] = assay: Induction of apoptosis in human HCT-116 cells assessed as early apoptotic cells at 10 uM measured after 48 hrs in presence of N-(4-(2-Hexylhydrazine-1-carbonyl)benzyl)acetamide by AnnexinV/FITC and PI staining based flow cytometry analysis (reference value: 5.39%); format: functional
HCT-116 [29] = assay: Induction of apoptosis in human HCT-116 cells assessed as late apoptotic cells at 10 uM measured after 48 hrs in presence of N-(4-(2-Hexylhydrazine-1-carbonyl)benzyl)acetamide by AnnexinV/FITC and PI staining based flow cytometry analysis (reference value: 1.96%); format: functional
HCT-116 [30] = assay: Induction of apoptosis in human HCT-116 cells assessed as necrotic cells at 10 uM measured after 48 hrs in presence of N-(4-(2-Hexylhydrazine-1-carbonyl)benzyl)acetamide by AnnexinV/FITC and PI staining based flow cytometry analysis (reference value: […]); format: functional
Jurkat [31] = assay: Upregulation of Ac-tubulin level in human Jurkat cells at 1 uM measured after 6 hrs by Western blot analysis; format: functional, cell-based
How it was run: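 Jurkat cells were treated for 6 h at the indicated concentrations. Acetylated tubulin was probed by Western blot, with GAPDH as loading control.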

Jurkat [32] = assay: Upregulation of Ac-HH3 level in human Jurkat cells at 1 uM measured after 6 hrs by Western blot analysis; format: functional, cell-based; how it was run: as §1
Jurkat [33] = assay: Upregulation of Ac-HH3 level in human Jurkat cells at 0.004 to 0.33 uM incubated for 6 hrs by Western blot analysis; format: functional, cell-based; settings: dose 0.004-0.33 µM
How it was run: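 Jurkat cells were exposed to the compound for 6 h. Ac-SMC3, Ac-HH3, Ac-tubulin and HDAC8 were probed by Western blot with GAPDH as loading control. Ac-HH3 bands were quantified by densitometry and normalized to the DMSO-treated group. Values are mean ± SEM of two independent experiments, compared with DMSO by one-way ANOVA.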

Jurkat [34] = assay: Upregulation of AcHH4 level on human Jurkat cells at 1 to 10 uM measured after 48 hrs by Western blot analysis; format: functional, cell-based; settings: dose 1-10 µM
Jurkat [35] = assay: Upregulation of AcHH3 level on human Jurkat cells at 1 to 10 uM measured after 48 hrs by Western blot analysis; format: functional, cell-based; settings: dose 1-10 µM
Jurkat [36] = assay: Induction of apoptosis in human Jurkat cells assessed as increase in caspase 3/7 activity at 5 uM incubated for 48 hrs; format: functional, cell-based
HCT-116 [37] = assay: Induction of apoptosis in human HCT-116 cells assessed as increase in caspase 3/7 activity at 5 uM incubated for 48 hrs; format: functional, cell-based

- Activity [4]: inactive
Compound: CCCCCCNNC(=O)c1ccc(CNC(C)=O)cc1
- Activity (Jurkat [1]): inactive
- Activity (Jurkat [2]): Active
- Activity (Jurkat [3]): Active
- Activity (Jurkat [5]): inactive
- Activity (Jurkat [6]): inactive
- Activity (Jurkat [7]): inactive
- Activity (HCT-116 [8]): inactive
- viability at 10 µM (HCT-116 [9]): 73.2%
- Activity (HCT-116 [10]): 19.6%
- Activity (HCT-116 [11]): 3.87%
- Activity (HCT-116 [12]): 3.33%

Compound: COc1ccc(Cn2ccc3ccc(C(=O)NO)cc32)cc1
- Activity (Jurkat [13]): inactive
- Activity (Jurkat [14]): inactive

Compound: CCCCCCNNC(=O)c1ccc(CNC(=O)CN2CCC(c3ccc(NC(C)=O)cc3)CC2)cc1
- Activity (Jurkat [15]): Dose-Dependent Effect
- Activity (HCT-116 [16]): Dose-Dependent Effect
- Activity (Jurkat [17]): inactive
- Activity (HCT-116 [18]): inactive
- Activity (THP-1 [19]): Active

Compound: CCCCCCN(NC(=O)c1ccc(CNC(=O)CN2CCC(c3ccc(NC4CCC(=O)NC4=O)cc3)CC2)cc1)C(=O)OC(C)(C)C (centres undefined)
- Activity (Jurkat [20]): inactive

- pIC50 (THP-1 [21]): 5.64
Compound: Nc1ccccc1NC(=O)c1ccc(CNC(=O)OCc2cccnc2)cc1 [ENTINOSTAT]

- pIC50 (Jurkat [22]): < 4.48
- pIC50 (THP-1 [23]): < 4.48
- pIC50 (HCT-116 [24]): < 4.48
- pIC50 (A549): < 4.48
Compound: CC(C)(C)OC(=O)CN1CCC(c2ccc(NC3CCC(=O)NC3=O)cc2)CC1 (centres undefined)
- Activity (Jurkat [25]): inactive
- Activity (HCT-116 [26]): inactive
- viability at 10 µM (HCT-116 [27]): 73.2%
- Activity (HCT-116 [28]): 19.6%
- Activity (HCT-116 [29]): 3.87%
- Activity (HCT-116 [30]): 3.33%

Compound: O=C(CCCCCCC(=O)Nc1ccccc1)NO
- Activity (Jurkat [1]): inactive
- Activity (Jurkat [31]): Active
- Activity (Jurkat [32]): Active
- Activity (Jurkat [33]): Active
- Activity (Jurkat [34]): Active
- Activity (Jurkat [35]): Active
- Activity (Jurkat [36]): Active
- Activity (HCT-116 [37]): Active
